What was measured:
HeLa = assay: Cytotoxicity against human HeLa cells after 48 hrs by SRB assay; format: functional; conditions: for CC50: read-out: LC50 (the source's name)
How it was run: (§1)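 Cells grown in RPMI 1640 with 10% FBS and penicillin/streptomycin at 37 °C and 5% CO₂, trypsinized, then seeded at 5 × 10³/well. After 18 h drug-free attachment, samples in DMSO/EtOH/PBS (0.5:0.5:99) were added for 48 h continuous exposure. Cells were fixed with cold TCA (1 h, 4 °C) and stained with SRB (10 min). Tris-solubilized stain read at 490 nm. Triplicate wells, mean ± SD; GI₅₀ derived.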

[1] = Cytotoxicity against human IGROV cells after 48 hrs by SRB assay; format: functional; conditions: for CC50: read-out: LC50 (the source's name); how it was run: as §1
[2] = Cytotoxicity against human HeLa-APL cells after 48 hrs by SRB assay; format: functional; how it was run: as §1
[3] = Cytotoxicity against human IGROV-ET cells after 48 hrs by SRB assay; format: functional; conditions: for CC50: read-out: LC50 (the source's name); how it was run: as §1
SK-MEL-28 = assay: Cytotoxicity against human SK-MEL-28 cells after 48 hrs by SRB assay; format: functional, cell-based; conditions: Homo sapiens, SK-MEL-28, 48 h; for CC50: read-out: LC50 (the source's name); how it was run: as §1
DU-145 = assay: Cytotoxicity against human DU145 cells after 48 hrs by SRB assay; format: functional, cell-based; conditions: Homo sapiens, DU-145, 48 h; for CC50: read-out: LC50 (the source's name); how it was run: as §1
PANC-1 = assay: Cytotoxicity against human PANC1 cells after 48 hrs by SRB assay; format: functional; conditions: PANC-1, 48 h; for CC50: read-out: LC50 (the source's name); how it was run: as §1
K562 = assay: Cytotoxicity against human K562 cells after 48 hrs by SRB assay; format: functional; conditions: K562, 48 h; for CC50: read-out: LC50 (the source's name); how it was run: as §1
A549 = assay: Cytotoxicity against human A549 cells after 48 hrs by SRB assay; format: functional, cell-based; conditions: Homo sapiens, A549, 48 h; how it was run: as §1
LoVo [4] = assay: Cytotoxicity against human LoVo cells after 48 hrs by SRB assay; format: functional; conditions: for CC50: read-out: LC50 (the source's name)
LoVo [5] = assay: Cytotoxicity against human doxorubicin resistant LoVo cells after 48 hrs by SRB assay; format: functional; conditions: for CC50: read-out: LC50 (the source's name); how it was run: as §1
SK-BR-3 = assay: Cytotoxicity against human SKBR3 cells after 48 hrs by SRB assay; format: functional; conditions: SK-BR-3, 48 h; for CC50: read-out: LC50 (the source's name); for GI50: read-out: GI50; how it was run: as §1
HT-29 = assay: Cytotoxicity against human HT29 cells after 48 hrs by SRB assay; format: functional, cell-based; conditions: Homo sapiens, HT-29, 48 h; for CC50: read-out: LC50 (the source's name); how it was run: as §1
LNCaP = assay: Cytotoxicity against human LNcaP cells after 48 hrs by SRB assay; format: functional; conditions: for CC50: read-out: LC50 (the source's name); how it was run: as §1

| Structure (SMILES) | CC50 (HeLa) [nM] | CC50 [1] [nM] | GI50 [2] [nM] | LC50 (concentration giving 50% net cell kill) [2] [nM] | TGI [2] [nM] | GI50 [3] [nM] | CC50 [3] [nM] | GI50 (SK-MEL-28; read-out: GI50) [nM] | CC50 (SK-MEL-28) [nM] | CC50 (DU-145) [nM] | CC50 (PANC-1) [nM] | LC50 (A549) [nM] | GI50 (LoVo [4]) [nM] | TGI (LoVo [4]) [nM] | CC50 (LoVo [4]) [nM] | GI50 (LoVo [5]) [nM] | TGI (LoVo [5]) [nM] | CC50 (LoVo [5]) [nM] | CC50 (SK-BR-3) [nM] | CC50 (HT-29) [nM] | further results |
| --- | --- | --- | --- | --- | --- | --- | --- | --- | --- | --- | --- | --- | --- | --- | --- | --- | --- | --- | --- | --- | --- |
| C/C=C1\NC(=O)[C@H](Cc2cccs2)NC(=O)[C@@H](C(C)C)NC(=O)[C@@H]([C@H](C)CC)NC(=O)[C@H](NC(=O)[C@H](NC(=O)[C@H](CCCN)NC(=O)[C@H]2CCCN2C(=O)[C@H](NC(=O)[C@@H](NC(=O)[C@@H](NC(=O)[C@H](NC(=O)CC[C@@H](C)CC)C(C)C)[C@@H](C)O)C(C)C)C(C)C)[C@H](C)CC)[C@H](C)OC(=O)[C@H](C(C)C)NC1=O | 1070 | 676 | 1770 | 1130 | 1420 | 855 | 505 | 1580 | 1290 | 1070 | 2010 | 1210 | 751 | 1190 | 1930 | 390 | 391 | 393 | 110 | 657 | GI50 (HeLa): 1590 nM; TGI (HeLa): 1290 nM; GI50 ([3]; read-out: GI50): 1710 nM; TGI (SK-MEL-28): 1430 nM; TGI (DU-145): 1210 nM; GI50 (DU-145; read-out: GI50): 1380 nM; GI50 (K562): 4920 nM; TGI (K562): 4290 nM; CC50 (K562): 2690 nM; TGI (A549): 1450 nM; GI50 (A549; read-out: GI50): 1760 nM; GI50 (HT-29): 1290 nM; TGI (HT-29): 1020 nM |
| C/C=C1\NC(=O)[C@H](Cc2ccc(I)cc2)NC(=O)[C@@H](C(C)C)NC(=O)[C@@H]([C@H](C)CC)NC(=O)[C@H](NC(=O)[C@H](NC(=O)[C@H](CCCN)NC(=O)[C@H]2CCCN2C(=O)[C@H](NC(=O)[C@@H](NC(=O)[C@@H](NC(=O)[C@H](NC(=O)CC[C@@H](C)CC)C(C)C)[C@@H](C)O)C(C)C)C(C)C)[C@H](C)CC)[C@H](C)OC(=O)[C@H](C(C)C)NC1=O | 156 | 179 | 313 | 605 | 416 | 955 | 776 | 160 | 354 | 117 | 1410 | 181 | 365 | 361 | 358 | 134 | 183 | 225 | 327 | 423 | GI50 [1]: 394 nM; GI50 ([1]; read-out: GI50): 670 nM; GI50 ([3]; read-out: GI50): 1190 nM; GI50 (SK-MEL-28): 202 nM; GI50 (DU-145): 131 nM; GI50 (DU-145; read-out: GI50): 148 nM; GI50 (PANC-1): 1200 nM; TGI (PANC-1): 1300 nM; GI50 (A549): 203 nM; GI50 (A549; read-out: GI50): 226 nM; GI50 (LNCaP): 345 nM; TGI (LNCaP): 512 nM; CC50 (LNCaP): 686 nM; TGI (SK-BR-3): 315 nM; GI50 (SK-BR-3): 305 nM; GI50 (HT-29): 396 nM; TGI (HT-29): 407 nM |
| C/C=C1\NC(=O)[C@H](Cc2ccc([N+](=O)[O-])cc2)NC(=O)[C@@H](C(C)C)NC(=O)[C@@H]([C@H](C)CC)NC(=O)[C@H](NC(=O)[C@H](NC(=O)[C@H](CCCN)NC(=O)[C@H]2CCCN2C(=O)[C@H](NC(=O)[C@@H](NC(=O)[C@@H](NC(=O)[C@H](NC(=O)CC[C@@H](C)CC)C(C)C)[C@@H](C)O)C(C)C)C(C)C)[C@H](C)CC)[C@H](C)OC(=O)[C@H](C(C)C)NC1=O | 185 | 197 | 569 | 783 | 700 | 811 | 636 | 188 | 436 | 561 | 1580 | 891 | 317 | 314 | 311 | 90.4 | 141 | 209 | 451 | 409 | GI50 [1]: 417 nM; GI50 ([1]; read-out: GI50): 682 nM; GI50 ([3]; read-out: GI50): 1050 nM; GI50 (SK-MEL-28): 235 nM; TGI (DU-145): 3640 nM; GI50 (DU-145; read-out: GI50): 261 nM; GI50 (PANC-1): 1290 nM; TGI (PANC-1): 1430 nM; GI50 (A549): 724 nM; GI50 (A549; read-out: GI50): 562 nM; GI50 (LNCaP): 482 nM; TGI (LNCaP): 511 nM; CC50 (LNCaP): 669 nM; TGI (SK-BR-3): 406 nM; GI50 (SK-BR-3): 366 nM; GI50 (HT-29): 419 nM; TGI (HT-29): 411 nM |
| C/C=C1\NC(=O)[C@H](Cc2ccc(F)cc2)NC(=O)[C@@H](C(C)C)NC(=O)[C@@H]([C@H](C)CC)NC(=O)[C@H](NC(=O)[C@H](NC(=O)[C@H](CCCN)NC(=O)[C@H]2CCCN2C(=O)[C@H](NC(=O)[C@@H](NC(=O)[C@@H](NC(=O)[C@H](NC(=O)CC[C@@H](C)CC)C(C)C)[C@@H](C)O)C(C)C)C(C)C)[C@H](C)CC)[C@H](C)OC(=O)[C@H](C(C)C)NC1=O | 2820 | 381 | 737 | 837 | 786 | 791 | 649 | 699 | 953 | 893 | 1580 | 1040 | 393 | 361 | 330 | 413 | 460 | 512 | 389 | 479 | GI50 [1]: 558 nM; GI50 ([1]; read-out: GI50): 812 nM; GI50 ([3]; read-out: GI50): 971 nM; GI50 (SK-MEL-28): 819 nM; GI50 (DU-145): 893 nM; GI50 (DU-145; read-out: GI50): 891 nM; GI50 (PANC-1): 1460 nM; TGI (PANC-1): 1530 nM; TGI (A549): 1030 nM; GI50 (A549; read-out: GI50): 1010 nM; GI50 (LNCaP): 514 nM; TGI (LNCaP): 620 nM; CC50 (LNCaP): 747 nM; TGI (SK-BR-3): 448 nM; GI50 (SK-BR-3): 519 nM; GI50 (HT-29): 452 nM; TGI (HT-29): 462 nM |
| C/C=C1\NC(=O)[C@H](Cc2ccc(O)cc2)NC(=O)[C@@H](C(C)C)NC(=O)[C@@H]([C@H](C)CC)NC(=O)[C@H](NC(=O)[C@H](NC(=O)[C@H](CCCN)NC(=O)[C@H]2CCCN2C(=O)[C@H](NC(=O)[C@@H](NC(=O)[C@@H](NC(=O)[C@H](NC(=O)CC[C@@H](C)CC)C(C)C)[C@@H](C)O)C(C)C)C(C)C)[C@H](C)CC)[C@H](C)OC(=O)[C@H](C(C)C)NC1=O | 2100 | 970 | – | 1980 | – | – | 1000 | 2370 | 2100 | 1930 | 2020 | 1840 | 1830 | 2310 | 2690 | 1030 | 1720 | 2170 | 184 | 748 | GI50 (HeLa): 3620 nM; TGI (HeLa): 4340 nM; TGI (SK-MEL-28): 3820 nM; GI50 (K562): 4920 nM; TGI (K562): 4300 nM; CC50 (K562): 2700 nM |

From ChEMBL document CHEMBL1156597, “Structure-activity relationship of kahalalide F synthetic analogues” (J Med Chem, 2008)
